Assay [1] has as its system Ileum. Put plainly: Inhibition of calcium-induced contraction in guinea pig ileum at 10 uM. The class given is functional. Particulars: Cavia porcellus. A digest of the protocol: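 Guinea-pig ileum was suspended in calcium-free Krebs solution containing 45 mM K+ and contracted by bringing bath calcium to 2.5 mM (sustained >40 min). At stable maximal contracture a single 1 × 10⁻⁵ M concentration was added. Inhibition is given as percentage of stimulated contraction, mean ± SEM, n = 6–12.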

The test system of another assay is Mast cell. Description: Inhibition of compound 48/80-induced histamine release in Wistar rat peritoneal mast cell at 20 uM treated 10 mins before compound 48/80 challenge. The assay is classed as functional. Put shortly:
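Peritoneal cells were lavaged from female Wistar rats (250–350 g) into prewarmed (37 °C) HEPES-buffered salt solution, without purification. Cells were centrifuged, washed three times and held at 4 °C. Inhibition is given as percentage of stimulated release, mean ± SEM, n = 5–10.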

Assay [2] relates to Ileum. Put plainly: Inhibition of calcium-induced contraction in guinea pig ileum. The assay is classed as functional, tissue-based. As to conditions: Cavia porcellus. Put shortly: (§1)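 Isolated guinea-pig ileum in high-potassium (45 mM), calcium-free modified Krebs solution. Sustained contractures (>40 min) were elicited by raising bath CaCl2 to 2.5 mM. Once contraction reached a stable maximum, compound was added cumulatively (3 × 10⁻⁸ – […]). IC50 was calculated from the concentration-effect curve.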

The test system of assay [3] is Ileum. Description: Inhibition of calcium-induced contraction in guinea pig ileum at 0.03 to 10 uM. Particulars: Cavia porcellus. The class given is functional, tissue-based. A digest of the protocol:
as §1

Assay [4] deals with Ileum. Put plainly: Inhibition of calcium-induced contraction in guinea pig ileum at 0.01 uM. The assay is classed as functional. As to conditions: Cavia porcellus. A digest of the protocol: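 Isolated guinea-pig ileum in high-potassium (45 mM), calcium-free modified Krebs solution. Sustained (>40 min) contractures were elicited by raising bath calcium to 2.5 mM with CaCl2. At stable maximum, a single concentration (1 × 10^-8 M) was added. Inhibition was expressed as a percentage of stimulated values, mean ± SEM, n = 6.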

Assay [5] has as its system Ileum. Description: Inhibition of calcium-induced contraction in guinea pig ileum at 0.001 to 0.1 uM. The class given is functional, tissue-based. As to conditions: Cavia porcellus. Put shortly:
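Isolated guinea-pig ileum in high-potassium (45 mM), calcium-free modified Krebs solution. CaCl2 was added to raise bath calcium to 2.5 mM, giving sustained (>40 min) contractures. At stable maximum, drug was added cumulatively at […] to 1 × 10^-7 M. Read-out was inhibition of contracture; IC50 was calculated from the concentration-effect curve.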

By inhibition is commonly meant the relative decrease from the control value, in per cent. For orientation: IC50 means the point on the concentration scale where inhibition reaches its midpoint.

Structures are written as SMILES.

As for `CCC1(C2=CCc3ccccc32)Cc2ccccc2C1=O` (stereo unspecified), in the assay with Ileum [1], the inhibition at 10 µM was determined as 49.6%. The inhibition at 20 µM in the assay with Mast cell came to 19.4%.

For `Cc1cc2c(c(C)c1CCO)C(=O)C(C)(C)C2` [PTEROSIN Z], in the assay on Ileum [2], the IC50 came out at 1300 nM.

In the case of `CC/C=C/CC1(C2=CCc3ccccc32)Cc2ccccc2C1=O` (stereo unspecified), in the assay on Ileum [1], the inhibition at 10 µM turned out to be 19.9%. Also, the inhibition at 20 µM in the assay with Mast cell came out at 32.5%.

`CC1(C2=CCc3ccccc32)Cc2ccccc2C1=O` (stereo unspecified): in the assay with Ileum [1], the inhibition at 10 µM amounted to 41.3%. In the assay with Mast cell, the inhibition at 20 µM came to 15.6%.

Regarding `CCCC1(C2=CCc3ccccc32)Cc2ccccc2C1=O` (stereo unspecified), in the assay with Ileum [1], the inhibition at 10 µM was determined as 51.7%. The inhibition at 20 µM with Mast cell came out at 41.2%.

For `COC(=O)CC1(C2=CCc3ccccc32)Cc2ccccc2C1=O` (stereo unspecified), in the assay on Ileum [1], the inhibition at 10 µM was found to be 20.5%. The inhibition at 20 µM in the assay with Mast cell stood at 21.9%.

In the case of `O=C(O)CC1(C2=CCc3ccccc32)Cc2ccccc2C1=O` (stereo unspecified), in the assay with Ileum [1], the inhibition at 10 µM came to 1.8%. In addition, the inhibition at 20 µM in the assay with Mast cell turned out to be 10.3%.

With `C=CCC1(C2=CCc3ccccc32)Cc2ccccc2C1O` (stereo unspecified), the inhibition at 10 µM in the assay with Ileum [1] turned out to be 79.5%. In addition, the IC50 in the assay with Ileum [3] and with Ileum [2] was 6200 nM throughout. Besides, the inhibition at 20 µM in the assay on Mast cell was -35.5%.

Consider `CC/C=C/CC1(C2=CCc3ccccc32)Cc2ccccc2C1O` (stereo unspecified), for which the inhibition at 10 µM in the assay on Ileum [1] came out at 25.6%. Moreover, in the assay on Mast cell, the inhibition at 20 µM is 49.7%.

Take `CCCCCC1(C2=CCc3ccccc32)Cc2ccccc2C1=O` (stereo unspecified): the inhibition at 10 µM with Ileum [1] turned out to be 18%. Moreover, the inhibition at 20 µM in the assay with Mast cell is -3.2%.

On to `O=C1c2ccccc2CC1(Cc1ccccc1)C1=CCc2ccccc21` (stereo unspecified), for which the inhibition at 10 µM in the assay with Ileum [1] stood at 18.9%. In the assay with Mast cell, the inhibition at 20 µM was 24.7%.

`COC(=O)c1ccc(CC2(C3=CCc4ccccc43)Cc3ccccc3C2=O)cc1` (stereo unspecified): the inhibition at 10 µM in the assay on Ileum [1] is 31.5%. Further, the inhibition at 20 µM in the assay on Mast cell was -27.8%.

Take `O=C(O)c1cc(=O)c2c(OCC(O)COc3cccc4oc(C(=O)O)cc(=O)c34)cccc2o1` [CROMOLYN SODIUM]: the inhibition at 20 µM with Mast cell was 9.1%.

For `CCCC1(C2=CCc3ccccc32)Cc2ccccc2C1O` (stereo unspecified), the inhibition at 10 µM in the assay with Ileum [1] was found to be 34.3%. Also, the inhibition at 20 µM in the assay on Mast cell was -26%.

For the molecule `COC(=O)C1=C(C)NC(C)=C(C(=O)OC)C1c1ccccc1[N+](=O)[O-]` [NIFEDIPINE], the inhibition at 0.01 µM in the assay with Ileum [4] is 48.1%. Moreover, the 50% inhibitory concentration (IC50) with Ileum [5] and with Ileum [2] was 14.7 nM in each case.
